From publication PMC3059864 (Clinics, 2011)

Key:
[1] = Biodistribution by pretargeting system in Nude mice bearing PC‐3 tumor cells; set-up: species or system Nude mice (Balb/c); conditions: mouse, in vivo, iv, 50 ul of the mixture
PC‐3 tumor xenografts = experiment: Scintigraphic imaging of tumor‐bearing mice; assay type: in vivo, Nude mice (Balb/c); conditions: tumor‐bearing Nude mice
In short: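 PC-3 xenograft-bearing nude mice were pretargeted with the SA:B-MORF:biotinylated BBN analogue mixture (1:1:2) for 7 or 15 h, then given 99mTc-MAG3-cMORF intravenously. Anaesthetised mice, lying horizontally, were imaged on a gamma camera with a low-energy high-resolution collimator. Acquisition used a 20% energy window at 140 keV for 180 s. Tumour region-of-interest uptake was expressed as a percentage.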

Structure (SMILES): CSCC[C@H](NC(=O)[C@H](CC(C)C)NC(=O)[C@H](Cc1c[nH]cn1)NC(=O)CNC(=O)[C@@H](NC(=O)[C@H](C)NC(=O)[C@H](Cc1c[nH]c2ccccc12)NC(=O)[C@H](CCC(N)=O)NC(=O)CCOCCOCCOCCOCCOCCOCCOCCOCCOCCOCCOCCOCCNC(=O)CCCC[C@@H]1SC[C@@H]2NC(=O)N[C@@H]21)C(C)C)C(N)=O [B‐PEG‐BBN, Biotin‐dPEG‐Gln‐Trp‐Ala‐Val‐Gly‐His‐Leu‐Met‐NH2]
- tissue to tissue ratio [1]: 2.45
- ROI (region of interest) in scintigraphic images (PC‐3 tumor xenografts; 7 h): 1.47%
- ROI (region of interest) in scintigraphic images (PC‐3 tumor xenografts; 15 h): 1.22%
